Experimental data of several laboratories.
Each line is one published result; the experiments were not run side by side.
Target: Serine/threonine-protein kinase Nek9 (NEK9, Homo sapiens, UniProt Q8TD19)
Sequence (Q8TD19 1-979, as in one of the studies): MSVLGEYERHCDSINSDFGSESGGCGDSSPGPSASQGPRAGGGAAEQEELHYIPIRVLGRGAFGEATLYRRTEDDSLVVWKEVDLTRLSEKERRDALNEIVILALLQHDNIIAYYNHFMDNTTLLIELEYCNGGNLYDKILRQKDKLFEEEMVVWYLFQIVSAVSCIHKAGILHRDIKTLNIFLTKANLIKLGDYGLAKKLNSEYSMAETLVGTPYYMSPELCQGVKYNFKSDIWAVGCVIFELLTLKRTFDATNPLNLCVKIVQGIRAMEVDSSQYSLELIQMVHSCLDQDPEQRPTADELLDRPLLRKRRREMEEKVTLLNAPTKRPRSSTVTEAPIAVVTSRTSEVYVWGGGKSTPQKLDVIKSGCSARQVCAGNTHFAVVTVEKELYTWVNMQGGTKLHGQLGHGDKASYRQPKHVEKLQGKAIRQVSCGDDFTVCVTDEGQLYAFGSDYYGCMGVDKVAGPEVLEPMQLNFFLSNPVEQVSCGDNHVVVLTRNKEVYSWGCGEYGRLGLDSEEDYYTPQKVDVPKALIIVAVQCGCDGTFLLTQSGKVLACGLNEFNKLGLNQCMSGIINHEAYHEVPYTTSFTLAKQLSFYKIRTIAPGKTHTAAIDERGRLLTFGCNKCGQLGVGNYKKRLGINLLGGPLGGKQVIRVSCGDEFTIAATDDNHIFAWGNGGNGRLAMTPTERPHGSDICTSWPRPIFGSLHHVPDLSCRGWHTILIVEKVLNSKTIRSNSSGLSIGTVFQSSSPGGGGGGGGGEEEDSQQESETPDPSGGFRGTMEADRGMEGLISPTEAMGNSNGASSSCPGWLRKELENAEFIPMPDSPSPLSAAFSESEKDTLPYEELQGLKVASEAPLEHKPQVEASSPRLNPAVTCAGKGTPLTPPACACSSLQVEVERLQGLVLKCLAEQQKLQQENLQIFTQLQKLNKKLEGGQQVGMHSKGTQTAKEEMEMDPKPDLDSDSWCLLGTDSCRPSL

SMILES	test	conditions	quantity	value
Cc1cc(NC(=O)c2cccc3cc(-c4cccc5[nH]nc(N)c45)ccc23)ccc1F	enzyme activity, inhibitor	0.1 µM	activity vs control	126%
O=C(Nc1cnn(-c2csc(C(=O)NC3COC3)c2)c1)Nc1c(F)cccc1Cl	enzyme activity, inhibitor	5 µM	remaining activity	88.4%
Nc1ncnc2occ(-c3ccc(NC(=O)Nc4cc(C(F)(F)F)ccc4F)cc3)c12	cell-free assay, inhibitor	20 µM	remaining signal	1.6%
N[C@H]1CCN(c2nccc(-c3cnn4ncccc34)n2)C1	binding	1 µM	remaining binding	100%
Clc1ccc(Nc2nnc(Cc3ccncc3)c3ccccc23)cc1	cell-free assay	0.5 µM	remaining signal	98.4%
COc1cc(Cl)c(C(=O)N[C@@H](CN[C@H]2CC[C@@H](N)CC2)Cc2ccc(C#N)cc2)cc1-c1ccc(CN[C@H](C)c2ccc(C)cc2)o1	enzyme activity, inhibitor	1 µM	remaining activity	127%
CS(=O)(=O)c1cc(C2(NC(=O)c3cncc4c3cnn4-c3ccc(F)cc3)CC2)ccn1	cell-free assay, competition with immobilised ligand	1 µM	remaining binding	100%
COc1cc(Nc2c(C#N)cnc3cc(OCCCN4CCN(C)CC4)c(OC)cc23)c(Cl)cc1Cl	cell-free assay	0.5 µM	remaining signal	94%
O=C(NS(=O)(=O)c1ccc(NCC2CCOCC2)c([N+](=O)[O-])c1)c1ccc(N2CCN(Cc3ccc(C(F)(F)F)cc3-c3ccc(Cl)cc3)CC2)cc1Oc1cnc2[nH]ccc2c1	cell-free assay, competition with immobilised ligand	1 µM	remaining binding	100%
CCCS(=O)(=O)Nc1ccc(F)c(C(=O)c2c[nH]c3ncc(-c4ccc(Cl)cc4)cc23)c1F	enzyme activity, inhibitor	1 µM	inhibition	< 10%
O=C(O)[C@@H]1[C@@H](Cn2nnc3ccccc3c2=O)CC[C@H]1C(=O)c1ccc(OCCC2CCOCC2)cc1	cell-free assay, competition with immobilised ligand	1 µM	remaining binding	100%
COc1cc2ncnc(Nc3ccc(Oc4ccccc4)cc3C)c2cc1OC	enzyme activity, inhibitor	1 µM	inhibition	-2%
C[C@H](NC(=O)c1cnc2n1[C@](C)(Cc1ccc(C#N)cc1)C(=O)N2c1cc(Cl)c(F)c(Cl)c1)C(=O)NC1(c2ccccn2)CC1	cell-free assay, competition with immobilised ligand	1 µM	remaining binding	100%
CNC(=O)c1cc(Oc2ccc(NC(=O)Nc3ccc(Cl)c(C(F)(F)F)c3)cc2)ccn1	cell-free assay	0.5 µM	remaining signal	95.4%
CC(C)(C)c1nc(-c2cccc(NS(=O)(=O)c3c(F)cccc3F)c2F)c(-c2ccnc(N)n2)s1	enzyme activity, inhibitor, radiometric	1 µM	remaining activity	106%
N#CCCc1ccc2c(c1)-c1[nH]c3ccc([N+](=O)[O-])cc3c1CC(=O)N2	cell-free assay	0.5 µM	remaining signal	103%
Cc1nc(N2CC[C@@H](O)C2)ncc1-c1cc(C(F)(F)F)cc2[nH]ncc12	binding, competition with immobilised ligand	1 µM	remaining binding	96%
